Calls of active or inactive are those of the source. The calls are words filed in the database; no cut-off is given here.
Key:
[1] = test system: Plasmodium falciparum; assay: Synergistic antiplasmodial activity against multidrug-resistant Plasmodium falciparum Cam3.1R539T infected in human erythrocytes at 8 times IC50 concentration incubated for 72 hrs in presence of mefloquine by SYBR green I staining based fluorescence assay; format: functional, organism-based; details: Erythrocyte
Procedure, shortened: (§1)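 P. falciparum Cam3.1R539T in O+ human erythrocytes, 1% parasitemia, 2% haematocrit. 8× IC50 stocks of test compound and standard drug were mixed at molar ratios 4:1, 3:2, 2:3 and 1:4, then serially diluted two-fold. Plates were incubated 72 h at 37 °C and read by SYBR Green I lysis. Controls were 0.4% DMSO (100% growth) and 4 μM chloroquine (0% growth). ΣFIC = FICA + FICB; <1 synergistic, 1.0–2.0 additive, >2.0 antagonistic.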

[2] = test system: Plasmodium falciparum; assay: Antiplasmodial activity against chloroquine resistant schizont stage Plasmodium falciparum INDO infected in human erythrocytes assessed as prevention of schizont rupture at 5.62 uM incubated for 4 hrs by time-kill kinetics based FACS analysis; format: functional, organism-based; details: Erythrocyte
Procedure, shortened: (§2)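 PfINDO early schizonts (32–36 h post-invasion) and late schizonts (42–45 h post-invasion) were exposed to 5.62 or 4.30 μM for up to 16 h, washed at 4 h intervals, then cultured drug-free to a total of 96 h. Parasitemia was counted by FACS on 10^5 cells at the end of the second cycle; schizont rupture was checked microscopically.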

[3] = test system: Plasmodium falciparum; assay: Antiplasmodial activity against chloroquine resistant ring stage Plasmodium falciparum INDO infected in human erythrocytes assessed as reduction in parasitemia at 2.25 uM incubated for 12 hrs by time-kill kinetics based FACS analysis relative to control; format: functional, Erythrocyte; set-up: scale not given: the % may be the effect or the level left
Procedure, shortened: (§3)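 PfINDO rings were exposed to 2.25 or 1.79 μM, with compound washed out by centrifugation at 12, 24, 36, 48 or 57 h. Cultures were then grown drug-free to a total of 96 h. Parasitemia at the end of the second cycle was counted by FACS on 10^5 cells.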

[4] = test system: Plasmodium falciparum; assay: Antiplasmodial activity against chloroquine resistant schizont stage Plasmodium falciparum INDO infected in human erythrocytes assessed as decrease in parasitemia at 5.62 uM incubated for 4 hrs by time-kill kinetics based FACS analysis; format: functional, organism-based; details: Erythrocyte; procedure, shortened: as §2
[5] = Cytotoxicity against human HEK293 cells assessed as reduction in cell viability incubated for 24 hrs by MTT assay; format: toxicity, cell-based
[6] = Toxicity in mouse assessed as lacrimation at 100 mg/kg, po measured after 45 mins; format: organism-based; details: in vivo, 0.75 h
Procedure, shortened: (§4)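 Acute oral toxicity per OECD 423. Mice were fasted 4 h, given a single 100 mg/kg oral dose, and observed for 45 min for signs of acute toxicity, compared with untreated controls.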

[7] = Toxicity in mouse assessed as effect on urination at 100 mg/kg, po measured after 45 mins; format: organism-based; details: in vivo, 0.75 h; procedure, shortened: as §4
[8] = Toxicity in mouse assessed as change in temperature at 100 mg/kg, po measured after 45 mins; format: organism-based; details: in vivo, 0.75 h; procedure, shortened: as §4
[9] = Toxicity in mouse assessed as effect on eye colour at 100 mg/kg, po measured after 45 mins; format: organism-based; details: in vivo, 0.75 h; procedure, shortened: as §4
[10] = test system: Plasmodium falciparum; assay: Antiplasmodial activity against chloroquine resistant Plasmodium falciparum INDO infected in human erythrocytes assessed as inhibition of parasite growth at 100 uM incubated for 72 hrs by SYBR green I staining based fluorescence plate reader analysis relative to control; format: functional; details: Erythrocyte
Procedure, shortened: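 Single-concentration screen at 100 μM against PfINDO, triplicate wells, 72 h. Final DMSO was 0.4%. Growth was read by SYBR Green I lysis (excitation 485, emission 530 nm) and expressed relative to untreated culture, taken as 100% growth.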

[11] = Toxicity in mouse assessed as changes in skin at 100 mg/kg, po measured after 45 mins; format: organism-based; details: in vivo, 0.75 h; procedure, shortened: as §4
[12] = test system: Plasmodium falciparum; assay: Antimalarial activity against chloroquine resistant late schizont Plasmodium falciparum INDO infected in human erythrocytes assessed as inhibition of parasite growth incubated for 12 hrs; format: functional, organism-based; details: Erythrocyte
Procedure, shortened: (§5)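 PfINDO cultures were staged at 0–6 h (rings), 18–22 h (trophozoites), 30–34 h (early schizonts) and 40–44 h (late schizonts) post-invasion. Each was exposed to varying concentrations for 12 h, washed free of compound by centrifugation, and grown 48 h in drug-free medium. IC50 came from growth curves, with untreated culture as 100% and chloroquine-treated culture as 0% growth.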

[13] = Toxicity in mouse assessed as change in body weight at 100 mg/kg, po measured after 45 mins; format: organism-based; details: in vivo, 0.75 h; procedure, shortened: as §4
[14] = test system: Plasmodium falciparum; assay: Additive antiplasmodial activity against multidrug-resistant Plasmodium falciparum Cam3.1R539T infected in human erythrocytes at 8 times IC50 concentration incubated for 72 hrs in presence of artemisinin by SYBR green I staining based fluorescence assay; format: functional, organism-based; details: Erythrocyte; procedure, shortened: as §1
[15] = Toxicity in mouse assessed as effect on rate of respiration at 100 mg/kg, po measured after 45 mins; format: organism-based; details: in vivo, 0.75 h; procedure, shortened: as §4
[16] = test system: Plasmodium falciparum; assay: Synergistic antiplasmodial activity against multidrug-resistant Plasmodium falciparum Cam3.1R539T infected in human erythrocytes at 8 times IC50 concentration incubated for 72 hrs in presence of pyrimethamine by SYBR green I staining based fluorescence assay; format: functional, organism-based; details: Erythrocyte; procedure, shortened: as §1
[17] = test system: Plasmodium falciparum; assay: Antimalarial activity against chloroquine resistant trophozoites-stage Plasmodium falciparum INDO infected in human erythrocytes assessed as inhibition of parasite growth incubated for 12 hrs; format: functional, organism-based; details: Erythrocyte; procedure, shortened: as §5
[18] = test system: Plasmodium falciparum; assay: Antiplasmodial activity against chloroquine resistant segmental schizont stage Plasmodium falciparum INDO infected in human erythrocytes assessed inhibition of rupture at 5.62 uM preincubated with compound for 8 hrs followed by media replacement without compound and measured after 48 hrs by SYBR Green staining based FACS analysis; format: functional, organism-based; details: Erythrocyte
[19] = test system: Plasmodium falciparum; assay: Antiplasmodial activity against chloroquine resistant ring stage Plasmodium falciparum INDO infected in human erythrocytes assessed as reduction in parasitemia at 1.79 uM incubated for 12 hrs by time-kill kinetics based FACS analysis relative to control; format: functional, Erythrocyte; set-up: scale not given: the % may be the effect or the level left; procedure, shortened: as §3
[20] = test system: Plasmodium falciparum; assay: Antiplasmodial activity against chloroquine resistant schizont stage Plasmodium falciparum INDO infected in human erythrocytes assessed as prevention of schizont rupture at 4.30 uM incubated for 4 hrs by time-kill kinetics based FACS analysis; format: functional, organism-based; details: Erythrocyte, dose 4.3 µM; procedure, shortened: as §2
[21] = test system: Plasmodium falciparum; assay: Additive antiplasmodial activity against multidrug-resistant Plasmodium falciparum Cam3.1R539T infected in human erythrocytes at 8 times IC50 concentration incubated for 72 hrs in presence of pyrimethamine by SYBR green I staining based fluorescence assay; format: functional, organism-based; details: Erythrocyte; procedure, shortened: as §1
[22] = test system: Plasmodium falciparum; assay: Antagonistic antiplasmodial activity against multidrug-resistant Plasmodium falciparum Cam3.1R539T infected in human erythrocytes at 8 times IC50 concentration incubated for 72 hrs in presence of mefloquine by SYBR green I staining based fluorescence assay; format: functional, organism-based; details: Erythrocyte; procedure, shortened: as §1
[23] = test system: Plasmodium falciparum; assay: Antiplasmodial activity against chloroquine resistant schizont stage Plasmodium falciparum INDO infected in human erythrocytes assessed as decrease in parasitemia at 4.30 uM incubated for 4 hrs by time-kill kinetics based FACS analysis; format: functional, organism-based; details: Erythrocyte, dose 4.3 µM; procedure, shortened: as §2

Row | SMILES | CC50 at 24 h [5] | Activity [6] | Activity [7] | Activity [8] | Activity [9] | inhibition at 100 µM [10] | Activity [11] | IC50 [12] | Activity [13] | Activity [14] | Activity [15] | IC50 [17] | further results
1 | Clc1ccc2c(N3CCN(CCCn4nnc(-c5ccc(Br)cc5)n4)CC3)ccnc2c1 | 400000 nM | Non-Toxic | Non-Toxic | Non-Toxic | Non-Toxic | > 50% | Non-Toxic | 1500 nM | Non-Toxic | Active | Non-Toxic | 2160 nM | Activity [1]: Active; Activity [2]: Active; Activity [3]: ~22%; Activity [4]: Active; Activity [16]: Active; Activity [18]: Active
2 | O=C(Cn1nnc(-c2cccc([N+](=O)[O-])c2)n1)N1CCN(c2ccnc3cc(Cl)ccc23)CC1 | > 400000 nM | Non-Toxic | Non-Toxic | Non-Toxic | Non-Toxic | > 50% | Non-Toxic | 7100 nM | Non-Toxic | Active | Non-Toxic | 2720 nM | Activity [19]: ~22%; Activity [20]: inactive; Activity [21]: Active; Activity [22]: Active; Activity [23]: Active

Source: ChEMBL document CHEMBL5335820, “Novel quinolinepiperazinyl-aryltetrazoles targeting the blood stage of Plasmodium falciparum” (RSC Med Chem, 2024)
